In ChEMBL document CHEMBL2390920, “8-Benzamidochromen-4-one-2-carboxylic acids: potent and selective agonists for the orphan G protein-coupled receptor GPR35” (J Med Chem, 2013):

Key:
[1] = biological target: T1, G-protein coupled receptor 55 (Homo sapiens, UniProt Q9Y2T6); assay: Antagonist activity at human GPR55 expressed in CHO cells assessed as inhibition of lysophosphotidylinositol-induced beta-arrestin recruitment at 10 uM preincubated for 30 mins followed by lysophosphotidylinositol induction by beta-galactosidase reporter gene assay relative to control; format: functional, cell-based
How it was run: (§1)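 Human GPR55 PathHunter CHO cells were preincubated 30 min with compound, then stimulated with LPI (final 1 µM). After 90 min, detection reagent was added and luminescence read 60 min later. Screening was at 10 µM; full concentration-inhibition curves were run for selected compounds to give IC50.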

[2] = biological target: G-protein coupled receptor 35 (Mus musculus) (UniProt Q9ES90); assay: Agonist activity at mouse GPR35 expressed in CHO cells assessed as induction of beta-arrestin recruitment at 10 uM after 90 mins by beta-galactosidase reporter gene assay relative to zaprinast; format: cell-based
How it was run: (§2)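 Mouse GPR35 introduced by transfection into a CHO β-arrestin-EA line; 20000 cells/well plated the day prior. After 90 min of compound exposure (final DMSO ≤1%), detection reagent was added and luminescence read after 60 min.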

[3] = biological target: G-protein coupled receptor 35 (Mus musculus, UniProt Q9ES90); assay: Agonist activity at mouse GPR35 expressed in CHO cells assessed as induction of beta-arrestin recruitment after 90 mins by beta-galactosidase reporter gene assay; format: cell-based; how it was run: as §2
[4] = biological target: T2, G-protein coupled receptor 35 (Homo sapiens, UniProt Q9HC97); assay: Agonist activity at human GPR35 expressed in CHO cells assessed as induction of beta-arrestin recruitment after 90 mins by beta-galactosidase reporter gene assay; format: cell-based
How it was run: (§3)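 PathHunter enzyme-fragment complementation in CHO cells stably expressing β-arrestin-EA and tagged human GPR35, seeded at 20000 cells/well the day before. DMSO dilutions were further diluted 1:10 (final DMSO ≤1%). Cells were incubated 90 min, then detection reagent was added and luminescence read after 60 min.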

[5] = biological target: G protein-coupled receptor GPR35 (Rattus norvegicus, UniProt Q33BM1); assay: Agonist activity at rat GPR35 expressed in CHO cells assessed as induction of beta-arrestin recruitment after 90 mins by beta-galactosidase reporter gene assay; format: cell-based
How it was run: (§4)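 Rat GPR35 expressed by transfecting a parental CHO β-arrestin-EA line; cells seeded at 20000/well the day before. Compounds (final DMSO ≤1%) were incubated 90 min, followed by detection reagent and a luminescence read after 60 min.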

[6] = biological target: T1, G-protein coupled receptor 55; assay: Agonist activity at human GPR55 expressed in CHO cells assessed as induction of beta-arrestin recruitment at 10 uM after 90 mins by beta-galactosidase reporter gene assay relative to lysophosphotidylinositol; format: functional, cell-based
How it was run: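 Human GPR55 PathHunter CHO cells, 20000 cells/well seeded the day before, received test compound at 10 µM (final DMSO ≤1%) for 90 min. Detection reagent was then added and luminescence read after 60 min. Signal was normalized to that of 1 µM LPI.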

[7] = biological target: T2, G-protein coupled receptor 35; assay: Agonist activity at human GPR35b expressed in CHO cells assessed as induction of beta-arrestin recruitment after 90 mins by beta-galactosidase reporter gene assay; format: cell-based
How it was run: (§5)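 CHO β-arrestin-EA parental line transfected with human GPR35b, seeded at 20000 cells/well the day before. Compounds in DMSO were diluted 1:10 in medium or PBS (final DMSO ≤1%). After 90 min of incubation, detection reagent was added and luminescence measured 60 min later. Screening was at 10 µM.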

[8] = biological target: T2, G-protein coupled receptor 35; assay: Agonist activity at human GPR35 expressed in CHO cells assessed as induction of beta-arrestin recruitment at 10 uM after 90 mins by beta-galactosidase reporter gene assay relative to zaprinast; format: cell-based; how it was run: as §3
[9] = biological target: T2, G-protein coupled receptor 35; assay: Agonist activity at human GPR35b expressed in CHO cells assessed as induction of beta-arrestin recruitment at 10 uM after 90 mins by beta-galactosidase reporter gene assay relative to zaprinast; format: cell-based; how it was run: as §5
[10] = biological target: G protein-coupled receptor GPR35 (Rattus norvegicus) (UniProt Q33BM1); assay: Agonist activity at rat GPR35 expressed in CHO cells assessed as induction of beta-arrestin recruitment at 10 uM after 90 mins by beta-galactosidase reporter gene assay relative to zaprinast; format: cell-based; how it was run: as §4
[11] = biological target: G-protein coupled receptor 35 (Mus musculus) (UniProt Q9ES90); assay: Agonist activity at mouse GPR35 expressed in CHO cells assessed as induction of beta-arrestin recruitment at 10 uM after 90 mins by beta-galactosidase reporter gene assay; format: cell-based; how it was run: as §2
[12] = biological target: T2, G-protein coupled receptor 35; assay: Agonist activity at human GPR35 expressed in CHO cells assessed as induction of beta-arrestin recruitment at 10 uM after 90 mins by beta-galactosidase reporter gene assay; format: cell-based; how it was run: as §3
[13] = biological target: G protein-coupled receptor GPR35 (Rattus norvegicus) (UniProt Q33BM1); assay: Agonist activity at rat GPR35 expressed in CHO cells assessed as induction of beta-arrestin recruitment at 10 uM after 90 mins by beta-galactosidase reporter gene assay; format: cell-based; how it was run: as §4
[14] = biological target: T1, G-protein coupled receptor 55; assay: Antagonist activity at human GPR55 expressed in CHO cells assessed as inhibition of lysophosphotidylinositol-induced beta-arrestin recruitment preincubated for 30 mins followed by lysophosphotidylinositol induction by beta-galactosidase reporter gene assay; format: functional, cell-based; how it was run: as §1
[15] = organism: Homo sapiens; assay: Selectivity ratio of IC50 for human GPR55 to EC50 for human GPR35

Sequence of G-protein coupled receptor 35 (Mus musculus, UniProt Q9ES90) (Q9ES90 whole entry): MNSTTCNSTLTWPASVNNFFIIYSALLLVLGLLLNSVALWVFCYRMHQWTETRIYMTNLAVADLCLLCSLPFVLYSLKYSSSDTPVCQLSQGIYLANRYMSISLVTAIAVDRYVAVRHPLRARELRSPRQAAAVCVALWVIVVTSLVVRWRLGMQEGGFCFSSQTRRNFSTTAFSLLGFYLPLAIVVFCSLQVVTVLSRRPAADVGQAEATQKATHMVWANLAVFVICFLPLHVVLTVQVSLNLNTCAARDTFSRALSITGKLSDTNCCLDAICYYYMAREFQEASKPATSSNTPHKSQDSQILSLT
Sequence of G-protein coupled receptor 35 (Mus musculus) (Q9ES90 whole entry): as above
T1 sequence (Q9Y2T6 whole entry): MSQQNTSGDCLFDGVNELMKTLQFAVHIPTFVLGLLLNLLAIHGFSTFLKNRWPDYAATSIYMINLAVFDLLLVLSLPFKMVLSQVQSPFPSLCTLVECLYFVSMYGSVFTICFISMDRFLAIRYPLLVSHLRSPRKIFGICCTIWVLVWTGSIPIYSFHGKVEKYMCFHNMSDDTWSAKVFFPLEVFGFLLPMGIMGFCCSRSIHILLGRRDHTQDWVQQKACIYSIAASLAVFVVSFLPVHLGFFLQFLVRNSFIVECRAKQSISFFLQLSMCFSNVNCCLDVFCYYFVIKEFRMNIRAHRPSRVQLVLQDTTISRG
Sequence of G protein-coupled receptor GPR35 (Q33BM1 whole entry): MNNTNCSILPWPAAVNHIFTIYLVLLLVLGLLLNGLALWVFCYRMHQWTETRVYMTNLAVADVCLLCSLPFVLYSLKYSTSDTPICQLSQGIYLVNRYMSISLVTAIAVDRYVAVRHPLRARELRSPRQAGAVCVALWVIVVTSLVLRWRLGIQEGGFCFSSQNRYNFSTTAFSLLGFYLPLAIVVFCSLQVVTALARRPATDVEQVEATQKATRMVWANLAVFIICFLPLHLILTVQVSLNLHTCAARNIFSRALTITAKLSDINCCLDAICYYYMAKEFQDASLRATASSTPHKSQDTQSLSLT
Sequence of G protein-coupled receptor GPR35 (Rattus norvegicus) (Q33BM1 as listed by the source): as the sequence (Q33BM1 whole entry) above
T2 sequence (Q9HC97 whole entry, the tested form may be a part): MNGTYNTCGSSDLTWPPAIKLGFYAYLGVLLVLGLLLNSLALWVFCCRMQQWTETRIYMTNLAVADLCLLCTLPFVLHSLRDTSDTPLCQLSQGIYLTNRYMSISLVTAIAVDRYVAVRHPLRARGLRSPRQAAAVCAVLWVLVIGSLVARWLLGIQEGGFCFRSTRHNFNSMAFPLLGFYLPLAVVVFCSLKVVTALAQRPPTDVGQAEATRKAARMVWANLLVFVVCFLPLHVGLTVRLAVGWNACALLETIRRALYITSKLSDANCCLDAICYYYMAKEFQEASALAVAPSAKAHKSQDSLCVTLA

Compound: COc1ccc(C(=O)Nc2cccc3c(=O)cc(C(=O)O)oc23)cc1
- inhibition [1]: -3%
- Emax [2]: 66%
- EC50 [3]: 5030 nM
- EC50 [4]: 346 nM
- EC50 [5]: 2160 nM
- Activity [6]: 0%
- EC50 [7]: 472 nM
- Emax [8]: 104%
- Emax [9]: 115%
- Emax [10]: 85%

Compound: CCCOc1ccc(C(=O)Nc2cccc3c(=O)cc(C(=O)O)oc23)cc1
- inhibition [1]: 21%
- Activity [11]: 13%
- EC50 [5]: 3610 nM
- Activity [6]: 10%
- Activity [12]: 4%
- Emax [10]: 80%

Compound: O=C(O)c1cc(=O)c2cc(Br)cc(NC(=O)c3ccc(Cl)cc3Cl)c2o1
- inhibition [1]: 43%
- Activity [13]: 32%
- Activity [11]: 12%
- EC50 [4]: 16.4 nM
- Activity [6]: 10%
- EC50 [7]: 34.6 nM
- Emax [8]: 110%
- Emax [9]: 116%

Compound: COc1ccc(C(=O)Nc2cc(Br)cc3c(=O)cc(C(=O)O)oc23)nc1
- Activity [11]: 27%
- EC50 [4]: 144 nM
- EC50 [5]: 1540 nM
- Activity [6]: 4%
- Emax [8]: 115%
- IC50 [14]: 8920 nM
- Emax [10]: 68%

Compound: O=C(Nc1cccc2c(=O)cc(C(=O)O)oc12)c1ccc(Br)cc1
- inhibition [1]: 9%
- Activity [13]: 49%
- Activity [11]: 28%
- EC50 [4]: 804 nM
- Activity [6]: 8%
- EC50 [7]: 678 nM
- Emax [8]: 122%
- Emax [9]: 113%

Compound: O=C(Nc1cccc2c(=O)cc(C(=O)O)oc12)c1ccc(OCC2CC2)cc1
- inhibition [1]: 24%
- Activity [13]: 48%
- Activity [11]: 13%
- Activity [6]: -5%
- Activity [12]: 10%

Compound: Nc1cccc2c(=O)cc(C(=O)O)oc12
- inhibition [1]: 19%
- Activity [13]: 40%
- Activity [11]: 4%
- Activity [6]: -11%
- Activity [12]: 2%

Compound: O=C1N/C(=N/c2ccccc2F)S/C1=C\c1ccc(C(=O)O)cc1
- EC50 [3]: 17000 nM
- EC50 [5]: 8000 nM

Compound: COc1ccccc1C(=O)Nc1cc(Br)cc2c(=O)cc(C(=O)O)oc12
- inhibition [1]: 44%
- Emax [2]: 71%
- EC50 [3]: 4950 nM
- EC50 [4]: 1660 nM
- EC50 [5]: 1100 nM
- Activity [6]: 9%
- Emax [8]: 91%
- Emax [10]: 73%

Compound: O=C(O)c1cc(=O)c2cc(F)cc(NC(=O)c3ccc(Cl)cc3Cl)c2o1
- inhibition [1]: 18%
- Activity [13]: 46%
- Activity [11]: 24%
- EC50 [4]: 17 nM
- Activity [6]: -8%
- EC50 [7]: 20.5 nM
- Emax [8]: 113%
- Emax [9]: 110%

Compound: COc1ccc(C(=O)Nc2cc(Br)cc3c(=O)cc(C(=O)O)oc23)cc1OC
- inhibition [1]: 45%
- Emax [2]: 73%
- EC50 [3]: 6400 nM
- EC50 [4]: 425 nM
- EC50 [5]: 1300 nM
- Activity [6]: -12%
- EC50 [7]: 628 nM
- Emax [8]: 102%
- Emax [9]: 101%
- Emax [10]: 106%

Compound: O=C(Nc1cc(F)cc2c(=O)cc(C(=O)O)oc12)c1ccc(Cl)c(Cl)c1
- inhibition [1]: 54%
- Activity [11]: 37%
- EC50 [4]: 117 nM
- EC50 [5]: 2650 nM
- Activity [6]: 3%
- EC50 [7]: 106 nM
- Emax [8]: 131%
- Emax [9]: 136%
- Emax [10]: 80%

Compound: CCCOc1ccccc1-c1nc2nn[nH]c2c(=O)[nH]1 [ZAPRINAST]
- EC50 [3]: 1600 nM
- EC50 [5]: 61.1 nM

Compound: Cc1cccc(C(=O)Nc2cc(Br)cc3c(=O)cc(C(=O)O)oc23)c1
- inhibition [1]: 46%
- Activity [11]: 27%
- EC50 [4]: 842 nM
- EC50 [5]: 2080 nM
- Activity [6]: -8%
- EC50 [7]: 699 nM
- Emax [8]: 138%
- Emax [9]: 111%
- Emax [10]: 79%

Compound: COc1ccc(C(=O)Nc2cc(Br)cc3c(=O)cc(C(=O)O)oc23)c(Cl)c1
- Activity [11]: 35%
- EC50 [4]: 11.1 nM
- EC50 [5]: 4170 nM
- Activity [6]: 10%
- EC50 [7]: 14.7 nM
- Emax [8]: 120%
- Emax [9]: 129%
- IC50 [14]: 21700 nM
- Emax [10]: 81%
- Ratio IC50/EC50 [15]: > 1700

Compound: O=C(Nc1cc(Br)cc2c(=O)cc(C(=O)O)oc12)c1ccc(Cl)cc1
- inhibition [1]: 40%
- Activity [13]: 47%
- Activity [11]: 27%
- EC50 [4]: 25.1 nM
- Activity [6]: 12%
- EC50 [7]: 40.5 nM
- Emax [8]: 115%
- Emax [9]: 130%

Compound: O=C(Nc1cccc2c(=O)cc(C(=O)O)oc12)c1ccc2ccccc2c1
- Activity [13]: 46%
- Emax [2]: 79%
- EC50 [3]: 2990 nM
- EC50 [4]: 4670 nM
- Activity [6]: 6%
- Emax [8]: 125%
- IC50 [14]: 29100 nM

Compound: COc1ccc(C(=O)Nc2cc(Br)cc3c(=O)cc(C(=O)O)oc23)cn1
- Emax [2]: 64%
- EC50 [3]: 4980 nM
- EC50 [4]: 30.5 nM
- EC50 [5]: 991 nM
- Activity [6]: 9%
- Emax [8]: 117%
- IC50 [14]: 6200 nM
- Emax [10]: 94%

Compound: O=C(Nc1cc(Br)cc2c(=O)cc(C(=O)O)oc12)c1ccc2c(c1)OCO2
- inhibition [1]: 46%
- Activity [11]: 34%
- EC50 [4]: 59.9 nM
- EC50 [5]: 2050 nM
- Activity [6]: 9%
- EC50 [7]: 128 nM
- Emax [8]: 107%
- Emax [9]: 118%
- Emax [10]: 86%

Compound: O=C(Nc1cccc2c(=O)cc(C(=O)O)oc12)c1ccc2ccccc2n1
- inhibition [1]: 31%
- Activity [13]: 41%
- Emax [2]: 65%
- EC50 [3]: 3590 nM
- EC50 [4]: 1340 nM
- Activity [6]: -6%
- Emax [8]: 81%
